Data reported in ChEMBL document CHEMBL4325907, “Diaryl hydroxylamines as pan or dual inhibitors of indoleamine 2,3-dioxygenase-1, indoleamine 2,3-dioxygenase-2 and tryptophan dioxygenase” (Eur J Med Chem, 2019).

Target: T1, Indoleamine 2,3-dioxygenase 2 (Mus musculus, UniProt Q8R0V5)
T1 sequence (Q8R0V5 whole entry): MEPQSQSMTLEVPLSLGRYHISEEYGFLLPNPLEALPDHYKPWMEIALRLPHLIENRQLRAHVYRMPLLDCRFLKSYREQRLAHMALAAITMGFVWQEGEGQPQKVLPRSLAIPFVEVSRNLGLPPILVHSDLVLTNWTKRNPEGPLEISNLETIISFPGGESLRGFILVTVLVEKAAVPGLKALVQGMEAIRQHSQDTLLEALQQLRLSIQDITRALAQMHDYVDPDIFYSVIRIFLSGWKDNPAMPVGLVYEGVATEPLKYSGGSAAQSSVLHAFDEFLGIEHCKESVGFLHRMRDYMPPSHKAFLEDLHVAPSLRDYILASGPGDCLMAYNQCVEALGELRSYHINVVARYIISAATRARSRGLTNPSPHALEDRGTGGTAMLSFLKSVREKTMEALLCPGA
Test: Inhibition of mouse IDO2 expressed in human T-REx cells using L-tryptophan as substrate after 20 hrs
Assay type: cell-based
Conditions: not given
Outline: (§1)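 HeLa cells (endogenous human IDO1) were induced with 100 ng/mL IFNγ for 24 h at 100 μM Trp. T-REx cells carried tet-regulated human TDO (2 ng/mL doxycycline, 24 h, 100 μM Trp) or mouse IDO2 (doxycycline plus 8 mM 5-aminolevulinic acid, 20 μM hemin, 4 mM Trp, 48 h). After induction, compound serial dilutions were added in medium with final Trp 100 μM (IDO1/TDO) or 2 mM (IDO2) for 20 h at 37 °C. Read-out was TCA fixation, 65 °C hydrolysis, then p-dimethylaminobenzaldehyde colour.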

Compound | IC50 [µM]
NOC(c1ccccc1)C1CCCCC1 (centres undefined) | 40.2
NOC(c1ccc(F)cc1)c1ccc(F)cc1 | 12.1
NOC(c1ccccc1)c1cc(C(F)(F)F)ccc1F (centres undefined) | 8.94
NOC(c1ccccc1)c1cccc(C(F)(F)F)c1F (centres undefined) | 16.8
NOC(c1ccccc1)c1cccc(C(F)(F)F)c1 (centres undefined) | 24.7
NOC(c1ccccc1)c1cccc(F)c1 (centres undefined) | 9.99
NOC(c1ccccc1)c1ccc(Cl)cc1 (centres undefined) | 27.8
NOC(c1ccccc1)c1ccccc1Br (centres undefined) | 12.3
NOC(c1ccccc1)c1ccc(O)cc1 (centres undefined) | 12.6
NOC(c1ccccc1)c1cc(C(F)(F)F)cc(C(F)(F)F)c1 (centres undefined) | 14.5
NOC(c1ccccc1)c1ccc(F)cc1F (centres undefined) | 18.9

Target: T2, Tryptophan 2,3-dioxygenase (Homo sapiens, UniProt P48775)
Test: Inhibition of human TDO expressed in human T-REx cells using L-tryptophan as substrate after 20 hrs
Assay type: cell-based
Conditions: not given
Outline: as §1
Target sequence in this assay (P48775 whole entry): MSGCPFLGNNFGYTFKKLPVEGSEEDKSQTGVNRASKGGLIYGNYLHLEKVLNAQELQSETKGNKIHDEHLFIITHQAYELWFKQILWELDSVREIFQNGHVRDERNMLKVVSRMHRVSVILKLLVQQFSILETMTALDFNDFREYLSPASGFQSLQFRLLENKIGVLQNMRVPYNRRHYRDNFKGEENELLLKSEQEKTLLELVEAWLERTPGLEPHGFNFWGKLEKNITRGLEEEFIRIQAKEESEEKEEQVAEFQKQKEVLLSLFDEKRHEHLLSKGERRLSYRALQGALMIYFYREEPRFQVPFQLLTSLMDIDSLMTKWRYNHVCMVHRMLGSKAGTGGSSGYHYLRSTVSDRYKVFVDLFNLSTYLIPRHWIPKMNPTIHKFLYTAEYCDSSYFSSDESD

Compound | IC50 [µM]
NOC(c1ccccc1)C1CCCCC1 (centres undefined) | 2770
NOC(c1ccc(F)cc1)c1ccc(F)cc1 | 5.15
NOC(c1ccccc1)c1cc(C(F)(F)F)ccc1F (centres undefined) | 9.02
NOC(c1ccccc1)c1cccc(C(F)(F)F)c1F (centres undefined) | 5.62
NOC(c1ccccc1)c1cccc(C(F)(F)F)c1 (centres undefined) | 13.6
NOC(c1ccccc1)c1cccc(F)c1 (centres undefined) | 6.21
NOC(c1ccccc1)c1ccc(Cl)cc1 (centres undefined) | 23.7
NOC(c1ccccc1)c1ccccc1Br (centres undefined) | 22.5
NOC(c1ccccc1)c1ccc(O)cc1 (centres undefined) | 29.8
NOC(c1ccccc1)c1cc(C(F)(F)F)cc(C(F)(F)F)c1 (centres undefined) | 77.4
NOC(c1ccccc1)c1ccc(F)cc1F (centres undefined) | 6.37

Target: T3, Indoleamine 2,3-dioxygenase 2 (Homo sapiens) (UniProt Q6ZQW0)
T3 sequence (whole entry): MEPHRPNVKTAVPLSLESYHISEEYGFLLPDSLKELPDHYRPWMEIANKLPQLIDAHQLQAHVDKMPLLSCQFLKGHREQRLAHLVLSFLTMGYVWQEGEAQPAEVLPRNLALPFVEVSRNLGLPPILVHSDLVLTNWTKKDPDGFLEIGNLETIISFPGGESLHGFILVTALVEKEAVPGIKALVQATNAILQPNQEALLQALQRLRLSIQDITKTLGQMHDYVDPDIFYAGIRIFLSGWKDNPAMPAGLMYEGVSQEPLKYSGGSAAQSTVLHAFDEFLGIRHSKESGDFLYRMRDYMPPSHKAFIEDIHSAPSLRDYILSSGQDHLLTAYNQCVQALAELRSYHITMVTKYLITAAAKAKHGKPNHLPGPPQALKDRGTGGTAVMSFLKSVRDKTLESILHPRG
Test: Inhibition of IDO2 (unknown origin) at 200 uM using L-tryptophan as substrate by spectrophotometric method relative to control
Conditions: not given

Compound | inhibition [%]
NOC(c1ccccc1)c1ccc(O)cc1 (centres undefined) | 72.3
NOC(c1ccccc1)c1cc(C(F)(F)F)cc(C(F)(F)F)c1 (centres undefined) | 53.3

Target: T2, Tryptophan 2,3-dioxygenase
Test: Inhibition of TDO (unknown origin) using L-tryptophan as substrate by spectrophotometric method
Conditions: not given
Target sequence in this assay (P48775 whole entry): as the sequence (P48775 whole entry) above

Compound | IC50 [µM]
NOC(c1ccc(F)cc1)c1ccc(F)cc1 | 9
NOC(c1ccccc1)c1cccc(C(F)(F)F)c1 (centres undefined) | 12
NOC(c1ccccc1)c1cccc(F)c1 (centres undefined) | 6
NOC(c1ccccc1)c1ccc(Cl)cc1 (centres undefined) | 5

Target: T2, Tryptophan 2,3-dioxygenase
Test: Inhibition of TDO (unknown origin) at 200 uM using L-tryptophan as substrate by spectrophotometric method relative to control
Conditions: not given
Target sequence in this assay (P48775 whole entry, looked up): as the sequence (P48775 whole entry) above

Compound | inhibition [%]
NOC(c1ccccc1)c1ccc(O)cc1 (centres undefined) | 48.7
NOC(c1ccccc1)c1cc(C(F)(F)F)cc(C(F)(F)F)c1 (centres undefined) | 50.8

Species on record: Homo sapiens
Test: Selectivity ratio of IC50 for inhibition of human TDO expressed in human T-REx cells to IC50 for inhibition of IDO1 in human HeLa cells
Assay type: cell-based
Conditions: not given
Outline: as §1

Compound | Ratio IC50
NOC(c1ccccc1)c1ccccc1Br (centres undefined) | 5 to 10

Target: T4, Indoleamine 2,3-dioxygenase 1 (Homo sapiens, UniProt P14902)
Test: Inhibition of IDO1 (unknown origin) using L-tryptophan as substrate by spectrophotometric method
Conditions: not given
Target sequence in this assay (P14902 whole entry): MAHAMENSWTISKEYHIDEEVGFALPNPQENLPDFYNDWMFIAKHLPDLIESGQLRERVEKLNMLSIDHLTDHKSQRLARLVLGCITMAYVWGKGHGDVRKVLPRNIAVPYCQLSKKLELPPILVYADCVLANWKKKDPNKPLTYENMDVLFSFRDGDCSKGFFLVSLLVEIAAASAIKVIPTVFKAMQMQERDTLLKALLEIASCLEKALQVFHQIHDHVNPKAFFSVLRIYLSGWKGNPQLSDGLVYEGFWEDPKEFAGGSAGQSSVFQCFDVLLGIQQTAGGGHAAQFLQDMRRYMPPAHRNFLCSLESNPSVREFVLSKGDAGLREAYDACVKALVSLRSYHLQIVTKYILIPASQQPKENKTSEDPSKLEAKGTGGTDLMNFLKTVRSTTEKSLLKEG

Compound | IC50 [µM]
NOC(c1ccc(F)cc1)c1ccc(F)cc1 | 9
NOC(c1ccccc1)c1cc(C(F)(F)F)ccc1F (centres undefined) | 8
NOC(c1ccccc1)c1cccc(C(F)(F)F)c1F (centres undefined) | 6
NOC(c1ccccc1)c1cccc(F)c1 (centres undefined) | 5
NOC(c1ccccc1)c1ccc(Cl)cc1 (centres undefined) | 5
NOC(c1ccccc1)c1ccccc1Br (centres undefined) | 17
NOC(c1ccccc1)c1ccc(F)cc1F (centres undefined) | 7

Target: T4, Indoleamine 2,3-dioxygenase 1
Test: Inhibition of IDO1 in human HeLa cells using L-tryptophan as substrate after 20 hrs
Assay type: cell-based
Conditions: not given
Outline: as §1
Target sequence in this assay (P14902 whole entry): as above

Compound | IC50 [µM]
NOC(c1ccccc1)C1CCCCC1 (centres undefined) | 21
NOC(c1ccc(F)cc1)c1ccc(F)cc1 | 1.68
NOC(c1ccccc1)c1cc(C(F)(F)F)ccc1F (centres undefined) | 1.09
NOC(c1ccccc1)c1cccc(C(F)(F)F)c1F (centres undefined) | 0.933
NOC(c1ccccc1)c1cccc(F)c1 (centres undefined) | 0.939
NOC(c1ccccc1)c1ccc(Cl)cc1 (centres undefined) | 7.15
NOC(c1ccccc1)c1ccccc1Br (centres undefined) | 1.46
NOC(c1ccccc1)c1ccc(O)cc1 (centres undefined) | 2.89
NOC(c1ccccc1)c1cc(C(F)(F)F)cc(C(F)(F)F)c1 (centres undefined) | 3.35
NOC(c1ccccc1)c1ccc(F)cc1F (centres undefined) | 1.21

Same assay, conditions: hela

Compound | IC50 [µM]
NOC(c1ccccc1)c1cccc(C(F)(F)F)c1 (centres undefined) | 1.73

Target: T3, Indoleamine 2,3-dioxygenase 2 (Homo sapiens)
Test: Inhibition of IDO2 (unknown origin) at 100 uM using L-tryptophan as substrate by spectrophotometric method relative to control
Conditions: not given

Compound | inhibition [%]
NOC(c1ccccc1)C1CCCCC1 (centres undefined) | 88.6
NOC(c1ccc(F)cc1)c1ccc(F)cc1 | 73.6
NOC(c1ccccc1)c1cc(C(F)(F)F)ccc1F (centres undefined) | 73.8
NOC(c1ccccc1)c1cccc(C(F)(F)F)c1F (centres undefined) | 81.1
NOC(c1ccccc1)c1cccc(F)c1 (centres undefined) | 82
NOC(c1ccccc1)c1ccc(Cl)cc1 (centres undefined) | 74.3
NOC(c1ccccc1)c1ccccc1Br (centres undefined) | 81
NOC(c1ccccc1)c1ccc(F)cc1F (centres undefined) | 46

System: not listed separately
Test: Selectivity ratio of IC50 for inhibition of mouse IDO2 expressed in human T-REx cells to IC50 for inhibition of IDO1 in human HeLa cells
Assay type: cell-based
Conditions: not given
Outline: as §1

Compound | Ratio IC50
NOC(c1ccccc1)c1ccccc1Br (centres undefined) | 5 to 10

Target: T4, Indoleamine 2,3-dioxygenase 1
Test: Inhibition of IDO1 (unknown origin) at 100 uM using L-tryptophan as substrate by spectrophotometric method relative to control
Conditions: not given
Target sequence in this assay (P14902 whole entry, looked up): as the sequence (P14902 whole entry) above

Compound | inhibition [%]
NOC(c1ccccc1)C1CCCCC1 (centres undefined) | 76
NOC(c1ccc(F)cc1)c1ccc(F)cc1 | > 95
NOC(c1ccccc1)c1cc(C(F)(F)F)ccc1F (centres undefined) | > 95
NOC(c1ccccc1)c1cccc(C(F)(F)F)c1F (centres undefined) | > 95
NOC(c1ccccc1)c1cccc(C(F)(F)F)c1 (centres undefined) | 18
NOC(c1ccccc1)c1cccc(F)c1 (centres undefined) | > 95
NOC(c1ccccc1)c1ccc(Cl)cc1 (centres undefined) | > 95
NOC(c1ccccc1)c1ccccc1Br (centres undefined) | > 95
NOC(c1ccccc1)c1ccc(F)cc1F (centres undefined) | > 95

System: not listed separately
Test: Cytotoxicity against human HeLa cells assessed as cell viability up to 100 uM relative to control
Assay type: cell-based
Conditions: read-out: Activity

Compound | viability [%]
NOC(c1ccccc1)C1CCCCC1 (centres undefined) | ≥ 80
NOC(c1ccc(F)cc1)c1ccc(F)cc1 | ≥ 80
NOC(c1ccccc1)c1cc(C(F)(F)F)ccc1F (centres undefined) | ≥ 80
NOC(c1ccccc1)c1cccc(C(F)(F)F)c1F (centres undefined) | ≥ 80
NOC(c1ccccc1)c1cccc(C(F)(F)F)c1 (centres undefined) | ≥ 80
NOC(c1ccccc1)c1cccc(F)c1 (centres undefined) | ≥ 80
NOC(c1ccccc1)c1ccc(Cl)cc1 (centres undefined) | ≥ 80
NOC(c1ccccc1)c1ccccc1Br (centres undefined) | ≥ 80
NOC(c1ccccc1)c1ccc(O)cc1 (centres undefined) | ≥ 80
NOC(c1ccccc1)c1cc(C(F)(F)F)cc(C(F)(F)F)c1 (centres undefined) | 60
NOC(c1ccccc1)c1ccc(F)cc1F (centres undefined) | 60

Target: T4, Indoleamine 2,3-dioxygenase 1
Test: Inhibition of IDO1 (unknown origin) at 200 uM using L-tryptophan as substrate by spectrophotometric method relative to control
Conditions: not given
Target sequence in this assay (P14902 whole entry, looked up): as the sequence (P14902 whole entry) above

Compound | inhibition [%]
NOC(c1ccccc1)c1ccc(O)cc1 (centres undefined) | 18.3
NOC(c1ccccc1)c1cc(C(F)(F)F)cc(C(F)(F)F)c1 (centres undefined) | 56

Target: T2, Tryptophan 2,3-dioxygenase
Test: Inhibition of TDO (unknown origin) at 100 uM using L-tryptophan as substrate by spectrophotometric method relative to control
Conditions: not given
Target sequence in this assay (P48775 whole entry, looked up): as the sequence (P48775 whole entry) above

Compound | inhibition [%]
NOC(c1ccccc1)C1CCCCC1 (centres undefined) | 43.6
NOC(c1ccc(F)cc1)c1ccc(F)cc1 | > 95
NOC(c1ccccc1)c1cc(C(F)(F)F)ccc1F (centres undefined) | 73.4
NOC(c1ccccc1)c1cccc(C(F)(F)F)c1F (centres undefined) | 93.2
NOC(c1ccccc1)c1cccc(C(F)(F)F)c1 (centres undefined) | > 95
NOC(c1ccccc1)c1cccc(F)c1 (centres undefined) | > 95
NOC(c1ccccc1)c1ccc(Cl)cc1 (centres undefined) | > 95
NOC(c1ccccc1)c1ccccc1Br (centres undefined) | 90.4
NOC(c1ccccc1)c1ccc(F)cc1F (centres undefined) | 90.3
